We go through 23 compounds from ChEMBL document CHEMBL2380254, “Optimization of tocotrienols as antiproliferative and antimigratory leads” (Eur J Med Chem, 2013).

Common to all, as to assay type: functional, cell-based
Test [1] is described as follows: Antiproliferative activity against mouse +SA cells by MTT assay. As to conditions: +SA cell. Put shortly:
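Mouse +SA mammary epithelial cells in serum-free DMEM/F12 with BSA, transferrin, insulin and EGF. Compounds from DMSO stock conjugated to BSA (overnight, 37 °C); 0–40 µM, final DMSO <0.1%. MTT 0.42 mg/mL for 4 h at 37 °C, isopropanol solubilization, OD 570 nm. Cell number from a standard curve; IC50 by non-linear regression.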
(In general: Tetrazolium dyes change colour on reduction, which living cells bring about.)

For another test, the system named is MCF7. The experiment in a line: Antiproliferative activity against human MCF7 cells by MTT assay. Put shortly:
(§1)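 Cells plated at 8 × 10^3/well (MDA-MB-231) or 10^4/well (MCF7) in 96-well plates. Compounds fed in media with 5% FBS (MDA-MB-231) or 1% FBS (MCF7). MTT read-out of viable cells.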

Test [2] concerns MDA-MB-231. The experiment in a line: Antiproliferative activity against human MDA-MB-231 cells by MTT assay. Put shortly: as §1
Test [3] has as its system MDA-MB-231. The test is described as follows: Antimigratory activity against human MDA-MB-231 cells after 24 hrs by wound-healing assay. To be noted: MDA-MB-231, 24 h. Put shortly: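 MDA-MB-231 in RPMI 1640 with 10% FBS grown to >95% confluent monolayer, scratched with a pipette tip and washed. Then 24 h exposure in 0.5% serum at five non-toxic concentrations in DMSO, triplicate, DMSO as negative control. Diff Quick fixed and stained; migrated cells counted in ≥3 random 40× fields. IC50 = concentration inhibiting migration of 50% of cells.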

With `CC(C)=CCC/C(C)=C/CC/C(C)=C/CC[C@]1(C)CCc2c3c(c(C)c(C)c2O1)OCN(CCO)C3`, the IC50 (usually the concentration that gives 50% inhibition) in test [1] was 1.7 µM.

For `CC(C)=CCC/C(C)=C/CC/C(C)=C/CC[C@]1(C)CCc2c3c(cc(C)c2O1)OCN(CCCCCC(=O)O)C3`, in test [1], the IC50 was found to be 5.1 µM.

In test [1], `CC(C)=CCC/C(C)=C/CC/C(C)=C/CC[C@]1(C)CCc2cc3c(c(C)c2O1)CN(CCO)CO3` yielded a half-inhibitory concentration (IC50) of 0.96 µM.

On to `CC(C)=CCC/C(C)=C/CC/C(C)=C/CC[C@]1(C)CCc2c3c(cc(C)c2O1)OCN(CCO)C3`, for which the IC50 in test [1] was 4.2 µM; in the test on MCF7 it was 6 µM; in the test with MDA-MB-231 [2], above 5 µM; with MDA-MB-231 [3], 1.3 µM.

Turning to `CC(C)=CCC/C(C)=C/CC/C(C)=C/CC[C@]1(C)CCc2c3c(c(C)c(C)c2O1)OCN(CCCCC(=O)O)C3`, in test [1], the IC50 worked out at 1.8 µM.

As for `CC(C)=CCC/C(C)=C/CC/C(C)=C/CC[C@]1(C)CCc2cc(O)cc(C)c2O1` [DELTA-TOCOTRIENOL], the IC50 in the test on MDA-MB-231 [3] is above 40 µM.

As for `COc1ccc(CCN2COc3cc4c(c(C)c3C2)O[C@](C)(CC/C=C(\C)CC/C=C(\C)CCC=C(C)C)CC4)cc1OC`, in test [1], the IC50 turned out to be 0.84 µM.

As for `CC(C)=CCC/C(C)=C/CC/C(C)=C/CC[C@]1(C)CCc2c3c(c(C)c(C)c2O1)OCN(Cc1ccccc1)C3`, the figures for the IC50 (in test [1]; with MCF7; in the test with MDA-MB-231 [2]) were 2 µM, above 20 µM and 27.3 µM, respectively.

The compound `CC(C)=CCC/C(C)=C/CC/C(C)=C/CC[C@]1(C)CCc2c3c(cc(C)c2O1)OCN(C)C3` registered an IC50 in test [1] of 1.3 µM.

As for `CC(C)=CCC/C(C)=C/CC/C(C)=C/CC[C@]1(C)CCc2c(CO)c(O)cc(C)c2O1`, the IC50 in test [1] was above 20 µM.

In test [1], `CC(C)=CCC/C(C)=C/CC/C(C)=C/CC[C@]1(C)CCc2c3c(c(C)c(C)c2O1)OCN(CCCCCC(=O)O)C3` yielded an IC50 of 5 µM.

As for `CC(C)=CCC/C(C)=C/CC/C(C)=C/CC[C@]1(C)CCc2c3c(c(C)c(C)c2O1)OCN(CC1CCNCC1)C3`, the IC50 is 4.6 µM in test [1], above 20 µM with MCF7 and 0.8 µM with MDA-MB-231 [2].

Consider `CCOC(CCN1COc2cc(C)c3c(c2C1)CC[C@@](C)(CC/C=C(\C)CC/C=C(\C)CCC=C(C)C)O3)OCC`, for which the 50% inhibitory concentration (IC50) in test [1] was determined as 1 µM.

`CCOC(CCN1COc2c(C)c(C)c3c(c2C1)CC[C@@](C)(CC/C=C(\C)CC/C=C(\C)CCC=C(C)C)O3)OCC` returned an IC50 in test [1] of 9.3 µM.

For `CC(C)=CCC/C(C)=C/CC/C(C)=C/CC[C@]1(C)CCc2c3c(c(C)c(C)c2O1)OCN(C)C3`, the IC50 in test [1] amounted to 2.2 µM.

For the compound `CC(C)=CCC/C(C)=C/CC/C(C)=C/CC[C@]1(C)CCc2c3c(c(C)c(C)c2O1)OCN(Cc1cccc([N+](=O)[O-])c1)C3`, the IC50 in test [1] is 24.6 µM.

In the case of `CC(C)=CCC/C(C)=C/CC/C(C)=C/CC[C@]1(C)CCc2c3c(cc(C)c2O1)OCN(CCCCC(=O)O)C3`, in test [1], the IC50 came out at 11.9 µM.

In the case of `CC(C)=CCC/C(C)=C/CC/C(C)=C/CC[C@]1(C)CCc2c3c(cc(C)c2O1)OCN(Cc1cccc([N+](=O)[O-])c1)C3`, 29.1 µM corresponded to half-maximal inhibition in test [1] (IC50).

In turn, `CC(C)=CCC/C(C)=C/CC/C(C)=C/CC[C@]1(C)CCc2c(CO)c(O)c(C)c(C)c2O1` came in with an IC50 in test [1] of 2.6 µM.

As for `CC(C)=CCC/C(C)=C/CC/C(C)=C/CC[C@]1(C)CCc2c3c(c(C)c(C)c2O1)OCN(CCCO)C3`, the IC50 in test [1] was 2.5 µM; in the test on MCF7, above 20 µM; in the test on MDA-MB-231 [2] it was 9.6 µM; in the test on MDA-MB-231 [3], 8.1 µM.

Compound `CC(C)=CCC/C(C)=C/CC/C(C)=C/CC[C@]1(C)CCc2c3c(c(C)c(C)c2O1)OCN(C1CCN(Cc2ccccc2)CC1)C3` had an IC50 in test [1] of 8.7 µM.

In test [1], `CC(C)=CCC/C(C)=C/CC/C(C)=C/CC[C@]1(C)CCc2cc(O)c(CO)c(C)c2O1` had an IC50 of 6.6 µM.

In test [1], `C=CCN1COc2c(C)c(C)c3c(c2C1)CC[C@@](C)(CC/C=C(\C)CC/C=C(\C)CCC=C(C)C)O3` had an IC50 of 11.6 µM.
